Source: ChEMBL document CHEMBL3091343, “Nicotinamide phosphoribosyltransferase inhibitors, design, preparation, and structure-activity relationship” (J Med Chem, 2013)

How the values were obtained:
MCF7 = test: Cytotoxicity against human MCF-7 cells assessed as growth inhibition after 72 hrs by WST-1 assay; assay type: functional, cell-based; conditions: MCF7, 72 h
A2780 = test: Cytotoxicity against human A2780 cells assessed as growth inhibition after 72 hrs by WST-1 assay; assay type: functional, cell-based; conditions: A2780, 72 h
[1] = biological target: Nicotinamide phosphoribosyltransferase (Homo sapiens, UniProt P43490); test: Inhibition of NAMPT in human HepG2 cells using [14C]-nicotinamide/PRPP as substrate assessed as formation of [14C]-nicotinamide mononucleotide after 1 hr by liquid scintillation counting analysis; assay type: cell-based
Sequence of Nicotinamide phosphoribosyltransferase (P43490 whole entry): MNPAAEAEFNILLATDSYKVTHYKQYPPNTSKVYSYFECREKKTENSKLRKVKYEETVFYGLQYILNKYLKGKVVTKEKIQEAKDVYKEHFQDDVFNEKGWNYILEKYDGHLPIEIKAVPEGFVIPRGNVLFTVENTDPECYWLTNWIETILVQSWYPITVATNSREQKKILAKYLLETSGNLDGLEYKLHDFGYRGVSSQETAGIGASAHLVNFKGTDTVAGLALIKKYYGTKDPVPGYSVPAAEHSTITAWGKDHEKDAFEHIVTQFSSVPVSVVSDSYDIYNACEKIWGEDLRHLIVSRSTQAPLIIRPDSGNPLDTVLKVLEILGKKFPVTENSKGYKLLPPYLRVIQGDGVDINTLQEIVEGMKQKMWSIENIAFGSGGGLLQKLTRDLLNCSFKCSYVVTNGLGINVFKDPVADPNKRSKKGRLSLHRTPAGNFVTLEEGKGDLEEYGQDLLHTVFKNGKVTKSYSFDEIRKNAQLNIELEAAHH

HCT-116 [2] = test: Cytotoxicity against APO866-resistant human HCT116 cells assessed as growth inhibition after 72 hrs by WST-1 assay; assay type: functional, cell-based; conditions: HCT-116, 72 h
HCT-116 [3] = test: Cytotoxicity against human HCT116 cells assessed as growth inhibition after 72 hrs by WST-1 assay; assay type: functional, cell-based; conditions: HCT-116, 72 h
[4] = Toxicity in ip dosed NMRI mouse assessed as blood cell count administered as bid for 5 days; assay type: organism-based; conditions: in vivo
[5] = Apparent volume of distribution in NMRI mouse at 50 mg/kg, iv; assay type: ADME, organism-based; set-up: dose 50 mg/kg, route intravenous; conditions: in vivo, read-out: Vz
Outline: (§1)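 Mouse PK after a single i.v. dose. Plasma proteins were precipitated with acetonitrile containing internal standard (3:1 v/v). Samples were analysed by UPLC-MS/MS on a C18 column at 40°C with an acetonitrile–0.05% formic acid gradient, using positive electrospray MRM. Parameters were derived by non-compartmental analysis.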

[6] = Half life in NMRI mouse at 50 mg/kg, iv; assay type: ADME, organism-based; set-up: dose 50 mg/kg, route intravenous; conditions: in vivo; outline: as §1
[7] = Tmax in NMRI mouse at 50 mg/kg, iv; assay type: ADME, organism-based; set-up: dose 50 mg/kg, route intravenous; conditions: in vivo; outline: as §1
[8] = AUC in NMRI mouse at 50 mg/kg, iv; assay type: ADME, organism-based; set-up: dose 50 mg/kg, route intravenous; conditions: plasma; outline: as §1
[9] = Clearance in NMRI mouse at 50 mg/kg, iv; assay type: ADME, organism-based; set-up: dose 50 mg/kg, route intravenous; conditions: in vivo; outline: as §1
[10] = Toxicity in ip dosed NMRI mouse assessed as body weight loss administered as bid for 5 days; assay type: organism-based; conditions: in vivo
HCT-116 [11] = test: Resistance factor, ratio of IC50 for APO866-resistant human HCT116 cells to IC50 for human HCT116 cells; assay type: functional
[12] = Cmax in NMRI mouse at 50 mg/kg, iv; assay type: ADME, organism-based; set-up: dose 50 mg/kg, route intravenous; conditions: in vivo; outline: as §1
Plasma = test: Metabolic stability in mouse plasma assessed as compound hydrolysis; assay type: ADME, cell-free

| Structure (SMILES) | IC50 (MCF7) [nM] | IC50 (A2780) [nM] | further results |
| --- | --- | --- | --- |
| O=C(NCCCCCCC(=O)N(OCCN1CCOCC1)C1CCCCC1)NCc1cccnc1 | 0.37 | 0.27 | – |
| O=C(NCCCCCCS(=O)(=O)N(CCCN1CCOCC1)C1CCC1)NCc1cccnc1 | 8.7 | 1.7 | – |
| O=C(NCCCCCCS(=O)(=O)N(CCN1CCOCC1)CC1CCCCC1)Nc1ccncc1 | 1.4 | 0.56 | IC50 [1]: 133 nM |
| N#C/N=C(\NCCCCCCCC(=O)N(Cc1ccccc1)OCCN1CCOCC1)Nc1ccncc1 | – | 0.01 | IC50 [1]: 4.4 nM |
| N#C/N=C(\NCCCCCCS(=O)(=O)N(OCCN1CCOCC1)C1CCCC1)Nc1ccncc1 | – | 0.0041 | – |
| C[C@H](CCCCCN/C(=N\C#N)Nc1ccncc1)C(=O)NOC1CCCCC1 | 38.3 | 3.9 | – |
| O=C1C(=O)C(Nc2ccncc2)C1NCCCCCS(=O)(=O)N(OCCN1CCOCC1)C1CCCCC1 (centres undefined) | 35.8 | 0.57 | IC50 [1]: 49.6 nM |
| N#C/N=C(\NCCCCCCS(=O)(=O)N(OCCN1CCOCC1)C1CCC1)Nc1ccncc1 | 0.007 | 0.049 | – |
| N#CNC(=Nc1ccncc1)NCCCCCCC(=O)NOC1CCCCC1 | 940 | 35 | IC50 [1]: 1.1 nM |
| O=C1C(=O)C(Nc2ccncc2)C1NCCCCCCS(=O)(=O)N(OCCN1CCOCC1)C1CCCCC1 (centres undefined) | 9 | 0.49 | IC50 (HCT-116 [2]): > 5000 nM; IC50 (HCT-116 [3]): 39 nM; MTD at 120 h [4]: < 10 mg/kg; Vd [5]: 1.2 L/kg; half-life [6]: 12.6 min; Tmax [7]: 4.98 min; AUC [8]: 12500 ng·h/mL; clearance [9]: 66.6 mL/min/kg; MTD at 120 h [10]: < 10 mg/kg; Ratio IC50 (HCT-116 [11]): 128; Cmax [12]: 33500 ng/mL |
| C[C@@H](CCCCCN/C(=N\C#N)Nc1ccncc1)C(=O)NOC1CCCCC1 | 1 | 0.08 | – |
| O=C(CCCCCCNC(=S)NCc1cccnc1)N(OCCN1CCOCC1)C1CCCCC1 | 5.5 | 0.91 | IC50 [1]: 8.2 nM |
| O=C(NCCCCCCCS(=O)(=O)N(OCCN1CCOCC1)C1CCCCC1)Nc1ccncc1 | 7.4 | 1.8 | – |
| O=C(NCCCCCS(=O)(=O)N(OCCN1CCOCC1)C1CCCCC1)Nc1ccncc1 | 28 | 3.4 | – |
| N#C/N=C(\NCCCCCCC(=O)N(OCCN1CCOCC1)C1CCCCC1)Nc1ccccc1 | 1020 | 98 | – |
| N#C/N=C(\NCCCCC[C@H](Cc1ccccc1)C(=O)NOC1CCCCC1)Nc1ccncc1 | 1.7 | 0.22 | Stability (Plasma): Unstable |
| O=C1C(=O)C(Nc2ccncc2)C1NCCCCCCS(=O)(=O)N(CCN1CCOCC1)OCC1CCCCC1 (centres undefined) | 10.8 | 0.73 | – |
| O=C1C(=O)C(Nc2ccncc2)C1NCCCCCCCS(=O)(=O)N(OCCN1CCOCC1)C1CCCCC1 (centres undefined) | 8 | 0.49 | IC50 [1]: 3.6 nM |
| N#C/N=C(\NCCCCCS(=O)(=O)N(OCCN1CCOCC1)C1CCCCC1)Nc1ccncc1 | 0.036 | 0.011 | – |
| N#C/N=C(\NCCCCCCS(=O)(=O)N(CCCN1CCOCC1)C1CCC1)Nc1ccncc1 | 0.1 | 0.091 | – |
| N#CN=C(NCCCCCCOc1ccc(Cl)cc1)Nc1ccncc1 [CHS-828] | 1.6 | 0.56 | – |
| O=C(NCCCCCCS(=O)(=O)N(OCCN1CCOCC1)C1CCC1)NCc1cccnc1 | 11 | 2.2 | – |
| O=C(NCCCCCS(=O)(=O)N(OCCN1CCOCC1)C1CCCC1)NCc1cccnc1 | 7 | 2.7 | – |
| N#C/N=C(\NCCCCCCS(=O)(=O)N(CCN1CCOCC1)OCc1ccccc1)Nc1ccncc1 | 0.63 | 0.053 | – |
